Screening data as filed in PubChem.
Sampled rows, rich in hits. Any-hit rate of the full collection: about 3.5%.
Pf gametocyte: inhibitors of late stage P. falciparum gametocyte viability; P. falciparum stage V gametocytes, ATP luminescence, 24 h; inhibition, % at 10.9 µM; 0.065% of 150,000 active; AID 743093;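 active = inhibition above the mean plus 3 SD of compounds within the control limits, set per campaign, cut at about 38% in these data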;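 note: 0% = DMSO wells and 100% = medium only without gametocytes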
APP 5'UTR act: APP 5'UTR luciferase reporter activation; 1% of 190,000 active; SH-SY5Y APP 5'UTR luciferase reporter, luminescence; zero percent = DMSO vehicle wells; activation, % at 2 µM; AID 1276;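 active = activation above a set limit, based on mean plus 3 SD of controls, cut at about 140% in these data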
FLuc stim CS: firefly luciferase counter-screen for stimulation assays; ATPlite luciferase biochemical, luminescence, 10 min; 0 = ATP-free wells, 1 = DMSO control; activation factor at 10 µM; 200,000 tested, under 10 active; AID 1027;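 active = luciferase activation factor, scaled between plate controls, of at least 2 with compound at 10 µM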
Target sequence (P08659 whole entry, looked up): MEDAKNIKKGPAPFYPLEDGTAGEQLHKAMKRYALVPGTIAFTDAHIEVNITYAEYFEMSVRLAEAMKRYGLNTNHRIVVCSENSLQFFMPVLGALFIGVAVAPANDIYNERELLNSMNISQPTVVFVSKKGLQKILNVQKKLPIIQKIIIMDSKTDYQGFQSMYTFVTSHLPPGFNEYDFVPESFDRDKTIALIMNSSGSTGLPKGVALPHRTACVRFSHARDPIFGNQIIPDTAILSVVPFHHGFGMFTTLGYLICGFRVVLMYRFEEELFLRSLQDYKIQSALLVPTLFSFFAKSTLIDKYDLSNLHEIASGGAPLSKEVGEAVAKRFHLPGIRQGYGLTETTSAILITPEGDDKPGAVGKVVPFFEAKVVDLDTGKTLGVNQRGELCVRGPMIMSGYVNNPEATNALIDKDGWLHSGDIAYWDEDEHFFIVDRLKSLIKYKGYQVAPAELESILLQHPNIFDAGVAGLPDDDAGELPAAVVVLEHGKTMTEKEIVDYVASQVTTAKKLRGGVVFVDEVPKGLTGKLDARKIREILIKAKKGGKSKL
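Assay system: Luciferase/luciferin detection reagent, cell-free biochemical luciferase assay / Also added: ATP substrate / Schedule: 10 min at ambient temperature / Measured by: luminescence measurement of luciferase light output / Benchmarks: low control with PBS replacing ATP, high control enzyme plus ATP without compound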
STAT1 act: increases IFN-gamma driven STAT1 reporter signal | NIH 3T3 STAT1-luciferase reporter, luminescence; 100% = IFN-gamma alone, no compound | activation (% of control), % at 5.5 µM | 2.6% of 200,000 active | AID 932;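 active = activation above the screen-wide mean activation plus 3 SD, cut at about 130% in these data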;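 note: raw ratio to IFN-gamma control signal so 100% means no change and 0% no light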
FLuc inh counter: Photinus pyralis luciferase inhibition counter-screen; ATPLite firefly luciferase biochemical luminescence, 10 min; 1.5% of 200,000 active; inhibition, % at 10 µM;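 active = inhibition above about 50% when tested at 10 µM, limit read from the data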
NF-kB expr up: NF-kB expression increase, human neuronal cells; NF-kB reporter expression; hits give high values; fold change at 12.5 µM; 1.6% of 190,000 active; in the data active = fold change above about 3.3
* = called active by the depositor; . = no result shown.

SMILES	Pf gametocyte	APP 5'UTR act	FLuc stim CS	STAT1 act	FLuc inh counter	NF-kB expr up
O=C(O)/C=C/C(=O)Nc1ccccc1-c1ccccc1NC(=O)/C=C/C(=O)O	1	.	1	99	-3	0.98
Cn1c2ccccc2c(=O)c2ccc(NCCc3cccs3)cc21	-14	.	.	.	.	.
CC(C)c1ccc(NC(=O)c2n[nH]c(=O)c3ccccc23)cc1	-1	66	1	133*	1	1.2
CC(=O)c1ccc(Nc2ccc(-c3ccccc3F)nn2)cc1	-20	146*	0.4	142*	58*	6.9*
CCc1cc(C(=O)Nc2ccc(C)cc2Br)cs1	-8	126	0.7	137*	33	5.8*
Cc1nn2cc(-c3ncc(C(F)(F)F)cc3Cl)cnc2c1Br	-31	505*	0.7	129*	26	0.92
CCOc1ccc(NC(=O)COc2ccccc2)c([N+](=O)[O-])c1	-14	78	0.4	148*	59*	4.1*
OC1CCCCC1Sc1nc2ccccc2s1 (stereo unspecified)	.	10	1	130*	4	2.1
Cc1ccc(-c2csc(NC(=O)CN3C(=O)CCC3=O)n2)cc1	-8	4	1	102	-4	1.2
Brc1ccc(-c2cn3nc4c(nc3n2)CCCC4)cc1	-13	186*	0.6	73	41	2.9
Cc1ccc(-c2nn(-c3ccccc3)cc2C=O)o1	-9	144*	0.4	143*	62*	4.5*
CC(=O)c1ccc(OCC(O)CN2CCCC(C)C2)cc1 (stereo unspecified)	.	-12	1.1	101	-5	1
CCN(CC)c1ccc(/C=N/O)cc1	-38	-5	0.8	106	18	1.2
CCOC(OCC)c1cc2ccccc2cn1	-2	.	.	.	.	.
O=S(=O)(c1ccc(Cl)cc1)N1CCC2(CC1)CO2	5	14	1	102	-3	1.6
Cn1cc([N+](=O)[O-])c(C(=O)Nc2ccc(C3CCCCC3)cc2)n1	-5	27	0.9	116	14	3.7*
O=C(/C=C/c1ccccc1F)c1cccc([N+](=O)[O-])c1	12	22	1	105	0	1.2
COc1ccc(-c2cnnc(N/N=C/c3ccc(OC)c(OC)c3)n2)cc1	.	-18	0.7	103	30	1.1
NS(=O)(=O)c1cccc(NC(=O)/C=C/c2cccs2)c1	-11	38	0.3	118	73*	.
Nc1ccccc1NC(=O)c1ccccc1	.	44	1	104	-4	3.9*
CC(=O)Oc1cccc(/C=c2\sc3nc(-c4ccco4)nn3c2=O)c1	23	18	0.1	86	89*	0.85
O=C(c1cc(-c2ccc(F)cc2)on1)N1CCCc2ccccc21	0	51	0.7	117	30	1.7
COC(=O)c1sccc1NC(=O)c1ccc(OC)cc1OC	6	28	1.1	80	-5	1
Cc1ccc(C(=O)CCNc2ccccc2)o1	-32	-4	1.1	140*	-7	1.1
O=C(O)c1cccc(N/N=C/c2ccc(F)c(F)c2)c1	-17	118	0.9	85	12	1
SMILES	Pf gametocyte	APP 5'UTR act	FLuc stim CS	STAT1 act	FLuc inh counter	NF-kB expr up
COCCn1c(C)cc(C(=O)CSc2cc(C)c3ccc(OC)cc3n2)c1C	.	-10	0.8	98	16	1.1
CC(=O)NC(=S)Nc1ccccc1F	-11	13	1	108	0	1.2
CCCCN1CCc2c([nH]c3ccccc23)C1=O	8	37	0.9	137*	7	1.9
Clc1ccc2nc(-c3ccc4c(c3)OCO4)cn2c1	.	158*	0.1	40	93*	5*
CCC(C)(C)NC(=O)Cc1ccc(F)cc1	11	7	1.1	92	-6	1.1
O=C(Cc1ccccc1)Nc1nc(=O)c2ccccc2s1	26	-2	1	98	-2	1.2
O=C(/C=C/c1ccc(Cl)cc1Cl)Nc1cccc(S(=O)(=O)NC2=NCCC2)c1	10	79	0	78	96*	7.2*
Cc1c(NC(=O)c2cc(-n3cnnc3)ccc2Cl)cccc1-c1nc2ccccc2s1	13	79	0.2	108	79*	2.3
Cc1ccc(Nc2nnc(SCC(=O)NCCN3C(=O)CSC3=O)s2)cc1C	-20	26	0.2	117	82*	1.6
Clc1cc(Br)ccc1OCCN1CCOCC1	-5	9	1	109	-1	1.3
COc1ccc(S(=O)(=O)N(C)C[C@H]2Oc3c(NS(=O)(=O)c4cn(C)cn4)cccc3C(=O)N([C@H](C)CO)C[C@@H]2C)cc1	10	.	.	.	.	.
Cc1cc(C)n2nc(C(=O)Nc3ccc4c(c3)OCO4)cc2n1	.	100	0.5	129*	47	3.3*
O=C(O)C1Nc2c(O)cc(Cl)c([N+](=O)[O-])c2C2C=CCC12 (stereo unspecified)	10	-13	0.9	99	7	1.3
COc1ccc(OCc2cc(-c3ccc(Cl)cc3)no2)cc1	1	-6	1	105	-4	1.1
FC(F)(F)C(F)(F)C(F)(F)c1nnc2ccc(N3CCOCC3)nn12	12	3	1.1	97	-5	1.1
COCCNc1nc2sc3c(c2c(=O)n1Cc1ccco1)CCCCC3	6	91	0.9	129*	11	1.9
CNc1ccccc(-c2ccc3ccccc3n2)c1=O	-14	104	0.7	147*	27	2.3
Cc1occc1C(=O)NNC(=O)c1ccccc1C(=O)O	-20	181*	1	146*	0	1.4
COc1cc(C(=O)NC(=S)Nc2ccc3oc(=O)ccc3c2)cc(OC)c1OC	.	0	1.1	100	-5	1.1
Clc1ccc(OCc2nc(-c3ccccn3)no2)c(Br)c1	.	138*	0.3	107	70*	3.2
Oc1ccc(Br)cc1/C=N/N1CCN(Cc2ccccc2)CC1	14	-4	1.1	105	-6	2.9
CC(C)(C)c1csc(NC(=O)c2cccs2)n1	-7	122	0.8	130*	20	2.5
Cn1cc(Cl)c(C(=O)N/N=C/c2ccc(OS(=O)(=O)c3ccccc3)cc2)n1	.	13	1	99	2	0.97
CCOc1ccc(/C=N/Nc2ccccn2)cc1	14	182*	0.2	107	82*	8.2*
C=CCNC(=O)c1ccc(-c2nc3ccccc3nc2-c2ccccc2)cc1	-7	.	.	.	.	.
Cn1cnnc1SC(C(=O)Nc1cccc(C(F)(F)F)c1)c1ccccc1 (stereo unspecified)	.	-13	1	98	2	0.96
Cc1ccc(-c2nnc(Nc3ccccc3)o2)cc1	9	99	0.1	34	88*	3.3
CN(C)S(=O)(=O)Oc1cccc(C(=O)Nc2ccccc2Cl)c1	.	39	0.9	118	12	1.9
